ChEMBL document CHEMBL1795210, “Synthesis and screening of (E)-1-(β-D-galactopyranosyl)-4-(aryl)but-3-ene-2-one against Mycobacterium tuberculosis” (2011)
Converted amounts (≈) assume the structure as drawn.

The compounds below were run on Mycobacterium tuberculosis (assay: Antimicrobial activity against Mycobacterium tuberculosis H37Rv after 28 days by agar dilution method). Details: 672 h.
Assay type: functional
Method in brief: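 Agar dilution on Middlebrook 7H11 with OADC supplement. Compound serially diluted into the agar, […]. H37Rv inoculum from fresh 7H11 slants, set to 1 mg/mL wet weight in 0.05% Tween 80 saline, diluted 10^2 to about 10^7 cfu/mL; 5 µL spotted per tube. Incubated at 37 C, read at 28 days. MIC = lowest concentration giving complete growth inhibition.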
CO[C@H]1/C=C/O[C@@]2(C)Oc3c(C)c(O)c4c(O)c(c(/C=N/N5CCN(C)CC5)c(O)c4c3C2=O)NC(=O)/C(C)=C\C=C\[C@H](C)[C@H](O)[C@@H](C)[C@@H](O)[C@@H](C)[C@H](OC(C)=O)[C@@H]1C [RIFAMPIN] was tested, and the MIC was 0.1 µg/mL (≈ 0.122 µM). In the case of O=C(/C=C/c1cnc2ccccc2c1)C[C@@H]1O[C@H](CO)[C@H](O)[C@H](O)[C@H]1O, the MIC is reported as 6.25 µg/mL (≈ 17.4 µM). O=C(/C=C/c1ccc(-c2ccc(Cl)cc2[N+](=O)[O-])o1)C[C@@H]1O[C@H](CO)[C@H](O)[C@H](O)[C@H]1O was tested, and the MIC was > 12.5 µg/mL. O=C(/C=C/c1ccc(C(=O)O)cc1)C[C@@H]1O[C@H](CO)[C@H](O)[C@H](O)[C@H]1O gave an MIC of 1.56 µg/mL (≈ 4.43 µM). In the case of C#Cc1ccccc1/C=C/C(=O)C[C@@H]1O[C@H](CO)[C@H](O)[C@H](O)[C@H]1O, the MIC is reported as > 12.5 µg/mL. Work on O=C(/C=C/c1ccc2c(c1)OCO2)C[C@@H]1O[C@H](CO)[C@H](O)[C@H](O)[C@H]1O yielded an MIC of 1.56 µg/mL (≈ 4.43 µM). For C=Cc1cccc(/C=C/C(=O)C[C@@H]2O[C@H](CO)[C@H](O)[C@H](O)[C@H]2O)c1, the MIC was 3.13 µg/mL (≈ 9.36 µM). With NNC(=O)c1ccncc1 [ISONIAZID] the MIC was 0.05 µg/mL (≈ 0.365 µM). CN(C)c1ccc(/C=C/C(=O)C[C@@H]2O[C@H](CO)[C@H](O)[C@H](O)[C@H]2O)cc1 was tested, and the MIC was 1.56 µg/mL (≈ 4.44 µM). O=C(/C=C/c1ccc2cccc(O)c2n1)C[C@@H]1O[C@H](CO)[C@H](O)[C@H](O)[C@H]1O gave an MIC of 3.13 µg/mL (≈ 8.34 µM). O=C(/C=C/c1ccc2ccccc2n1)C[C@@H]1O[C@H](CO)[C@H](O)[C@H](O)[C@H]1O showed an MIC of 3.13 µg/mL (≈ 8.71 µM). Compound O=C(/C=C/c1ccc(N(CCO)CCO)cc1)C[C@@H]1O[C@H](CO)[C@H](O)[C@H](O)[C@H]1O has an MIC of 6.25 µg/mL (≈ 15.2 µM). In the case of O=C(/C=C/c1ccc(-c2ccccc2[N+](=O)[O-])o1)C[C@@H]1O[C@H](CO)[C@H](O)[C@H](O)[C@H]1O, the MIC is reported as > 12.5 µg/mL. For O=C(/C=C/c1ccc(CO)o1)C[C@@H]1O[C@H](CO)[C@H](O)[C@H](O)[C@H]1O, the MIC was 1.56 µg/mL (≈ 4.75 µM). In the case of COc1cc(OC)c(/C=C/C(=O)C[C@@H]2O[C@H](CO)[C@H](O)[C@H](O)[C@H]2O)c(OC)c1, the MIC is reported as 6.25 µg/mL (≈ 15.7 µM). COc1ccc(/C=C/C(=O)C[C@@H]2O[C@H](CO)[C@H](O)[C@H](O)[C@H]2O)cc1Br was tested, and the MIC was > 12.5 µg/mL. Compound O=C(/C=C/c1cc(C(F)(F)F)ccc1C(F)(F)F)C[C@@H]1O[C@H](CO)[C@H](O)[C@H](O)[C@H]1O has an MIC of 12.5 µg/mL (≈ 28.1 µM). For O=C(/C=C/c1ccc(-c2ccccc2)cc1)C[C@@H]1O[C@H](CO)[C@H](O)[C@H](O)[C@H]1O, the MIC was 6.25 µg/mL (≈ 16.3 µM). With COc1cc(/C=C/C(=O)C[C@@H]2O[C@H](CO)[C@H](O)[C@H](O)[C@H]2O)cc(OC)c1OC the MIC was 6.25 µg/mL (≈ 15.7 µM). CC[C@@H](CO)NCCN[C@@H](CC)CO [ETHAMBUTOL] was tested, and the MIC was 1.56 µg/mL (≈ 7.64 µM). COc1c(O)cc(/C=C/C(=O)C[C@@H]2O[C@H](CO)[C@H](O)[C@H](O)[C@H]2O)cc1[N+](=O)[O-] showed an MIC of 1.56 µg/mL (≈ 3.91 µM). COc1ccc(-c2ccc(/C=C/C(=O)C[C@@H]3O[C@H](CO)[C@H](O)[C@H](O)[C@H]3O)o2)cc1Cl showed an MIC of 3.13 µg/mL (≈ 7.13 µM).
